Screening data from PubChem BioAssay.
GRK2 inh: human GRK2 inhibition via aptamer displacement. 330,000 compounds, 0.59% hits. inhibition of aptamer binding, % at 10 µM. P25098. bead flow cytometry, FAM-aptamer displacement from GRK2;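 active means inhibition of aptamer binding above 40%, roughly 3 SD of noise, on plates passing a quality check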;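 further: median bead fluorescence of bound FAM aptamer so fluorescent compounds give negative values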
ABCB1 block: blocks JC-1 efflux by human ABCB1 transporter. inhibition, % at 6.6 µM. 190,000 compounds, 0.067% hits. CCRF-Adr cells, flow cytometry. P08183; in the data active means inhibition above about 40%;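 further: 0% = vehicle and 100% = reference inhibitor; higher value means more JC-1 retained so stronger ABCB1 efflux block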
DDE Tn6 FP inh: inhibitors of Tn6 peptide binding to human fibrin DD(E); P02675; Fibrin DD(E) TRITC-Tn6 fluorescence polarization displacement; inhibition, % at 8.3 µM; 370,000 compounds, 0.21% hits; AID 720509;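 active means inhibition above a per-campaign cutoff: mean of compounds within control limits plus 3 SD, cut at about 15% in these data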;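 further: 0% = median of all compound wells on the plate and 100% = blocking peptide control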
ABCG2 inh: blocks JC-1 efflux by human ABCG2 transporter; IgMXP3 cells, flow cytometry; inhibition, % at 6.6 µM; 190,000 compounds, 0.1% hits;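 active means inhibition above 80%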;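 further: 0% = DMSO and 100% = nicardipine control wells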
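Incubation: cells with compound and JC-1, 10 min at 25 °C, rotating, no wash / Test system: IgMXP3 (ABCG2) plus far-red-tagged CCRF-Adr (ABCB1) cells / Compound dosing: one concentration, 6.6 µM final / Also added: JC-1 fluorescent substrate / Evaluation: efflux inhibition in percent versus controls / Detection: flow cytometry, 530 nm JC-1 signal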
Tn7 DDE FP: disrupts Tn7 cyclic peptide binding to fibrin D-Dimer-E complex. AID 720508. inhibition, % at 8.3 µM. FP displacement of FITC-Tn7 peptide from fibrin DD(E); 0% = median of compound wells per plate. 370,000 compounds, 0.13% hits;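 active means inhibition above the mean of compounds falling within the control limits plus 3 SD of them, cut at about 14% in these data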;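 further: 0% = plate median of compound wells and 100% = 10 µM Aha-Tn7 peptide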
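Assay system: Human fibrin DD(E) protein | Medium: Tris buffer with calcium and detergent, pH 7.8 | Reagent: 0.1 µM fluorescent Tn7 | Compound dosing: Single point at 8.3 µM | Times: 10 min preincubation, 3 h with tracer, room temperature | Detection: Fluorescence polarization of the labelled Tn7 tracer | Controls: Aha-Tn7 high control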
Insulin prom up: MIN6 insulin promoter up-regulation | MIN6 insulin promoter-GFP reporter, high-content imaging; hits give high values | AID 1625 | 190,000 compounds, 0.3% hits | z-score at 5 µM;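 active means z-score above 3 at 5 µM with at least 500 cells counted in the well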
ABCB1 confirm: inhibits human ABCB1 efflux, confirmed at single point; inhibition, % at 6.6 µM; AID 1451; shares compounds with ABCG2 inh; 270 compounds, 7% hits; CCRF-Adr cells, JC-1 efflux, flow cytometry;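 active means inhibition of pump activity above 50%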;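 further: 0% = DMSO and 100% = nicardipine full pump inhibition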
ABCG2 single pt: confirmation of human ABCG2 transporter inhibitors, ABCB1 counter-screen. 270 compounds, 6% hits. IgMXP3 cells, JC-1 efflux, flow cytometry. shares compounds with ABCG2 inh. AID 1453. inhibition, % at 6.6 µM;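 active means inhibition above 50%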;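 further: 0% = DMSO wells and 100% = nicardipine pump inhibitor wells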
IgMXP3 fluor: counter-screen for ABCG2 inhibitors: compound fluorescence in IgMXP3 cells. compound autofluorescence 488/530 nm, flow; hits give high values. shares compounds with ABCG2 inh. AID 1480. fluorescence at 6.6 µM. 270 compounds, 30% hits;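 active means fluorescence in ABCG2-expressing cells above the plate's control-well mean plus 3 SD, cut at about 15 in these data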;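 further: median cell fluorescence with compound minus that of DMSO-treated control cells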
CCRF autofluor: counter-screen for ABCB1 inhibitors: compound fluorescence in CCRF-Adr cells | fluorescence at 6.6 µM | 270 compounds, 30% hits | shares compounds with ABCG2 inh | AID 1483 | compound autofluorescence 488/530 nm, flow cytometry; hits give high values;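 active means fluorescence beyond the plate control mean plus 3 SD, with a fluorescence-to-maximum score over 2, cut at about 25 in these data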
Numbers without * were called inactive. Most compounds without a hit are left out; they make up all but 0.99% or so of the library.

`COc1ccccc1CN(C)C(=O)C1CCCN(c2nc3ccccc3o2)C1` (centres undefined) gave DDE Tn6 FP inh -4 and Tn7 DDE FP 6.
Screening O=C1Nc2ccccc2Oc2cc([N+](=O)[O-])cc(Oc3ccccc3)c21 returned GRK2 inh 0, ABCB1 block 38, DDE Tn6 FP inh 9, ABCG2 inh 89*, Tn7 DDE FP -6, Insulin prom up 2.8, ABCB1 confirm 3, ABCG2 single pt 17, IgMXP3 fluor 20* and CCRF autofluor 59*.
For CCOC(=O)c1cn2nc(-c3ccc(OC)cc3)cc2nc1C1CCN(C(=O)OC(C)(C)C)CC1 the results were GRK2 inh 0, ABCB1 block 51*, DDE Tn6 FP inh -1, ABCG2 inh 27, Tn7 DDE FP 1, Insulin prom up 0.65, ABCB1 confirm 45, ABCG2 single pt 15, IgMXP3 fluor 0.41 and CCRF autofluor -1.2.
`O=[N+]([O-])c1cc(Cl)ccc1NCCNS(=O)(=O)c1ccccc1` gave GRK2 inh 9, ABCB1 block 3, DDE Tn6 FP inh 0, ABCG2 inh 119*, Tn7 DDE FP -8, ABCB1 confirm 7, ABCG2 single pt 18, IgMXP3 fluor 2.3 and CCRF autofluor 32*.
Screening COc1ccc(CNc2nc(-c3cccnc3)nn2C(=O)c2cccs2)cc1 returned GRK2 inh 0, ABCB1 block 6, DDE Tn6 FP inh 7, ABCG2 inh 88*, Tn7 DDE FP -5, Insulin prom up 0.14, ABCB1 confirm 11, ABCG2 single pt 35, IgMXP3 fluor -0.74 and CCRF autofluor 0.01.
Screening Cc1oc2c(C)c3oc(=O)c4c(c3cc2c1C)CCCC4 returned GRK2 inh 1, ABCB1 block 2, DDE Tn6 FP inh 0, ABCG2 inh 75, Tn7 DDE FP 1, Insulin prom up -2.3, ABCB1 confirm 8, ABCG2 single pt 18, IgMXP3 fluor 12 and CCRF autofluor 15.
CCN(CC(=O)Nc1ccc(OC)cc1)C(=O)COc1cccc2c1OC(C)(C)C2 was read as GRK2 inh 0, DDE Tn6 FP inh -4 and Tn7 DDE FP -4.
For COc1ccc(CCNc2cc(N3CCN(C(=O)c4ccc(C)cc4)CC3)ccc2[N+](=O)[O-])cc1OC the results were GRK2 inh 1, ABCB1 block 37, ABCG2 inh 22, Insulin prom up -1.9, ABCB1 confirm 26, ABCG2 single pt 34, IgMXP3 fluor -2 and CCRF autofluor -0.84.
Screening CC1(C)CN(C2CCCCC2)C(=O)[C@H]1CC(=O)Nc1ccc(Br)cc1 returned DDE Tn6 FP inh 5 and Tn7 DDE FP 4.
For Cn1c(CCCOc2ccc(Cl)cc2Cl)nnc1SCC(=O)Nc1cccc(F)c1 the results were GRK2 inh 0, ABCB1 block 3, DDE Tn6 FP inh -3, ABCG2 inh 111*, Tn7 DDE FP 1, Insulin prom up -0.51, ABCB1 confirm 4, ABCG2 single pt 16, IgMXP3 fluor -1.7 and CCRF autofluor -1.2.
O=C(/C=C/c1cccc([N+](=O)[O-])c1)Nc1cccc(NC(=O)c2cccs2)c1 was read as GRK2 inh 1, ABCB1 block active, DDE Tn6 FP inh 11, ABCG2 inh active, Tn7 DDE FP -4, Insulin prom up -0.09, ABCB1 confirm 13, ABCG2 single pt 31, IgMXP3 fluor -0.59 and CCRF autofluor 0.66.
`CCn1c(O)c(/C=C/C=C/C=Nc2ccccc2)sc1=S` gave GRK2 inh 0, ABCB1 block 0, DDE Tn6 FP inh -7, ABCG2 inh 0, Tn7 DDE FP 6 and Insulin prom up 0.09.
`Cc1cccc2cc3c(N)c(C(=O)Nc4ccc(N5CCOCC5)cc4)sc3nc12` gave GRK2 inh 0, ABCB1 block 0, DDE Tn6 FP inh 0, ABCG2 inh 0, Tn7 DDE FP 2 and Insulin prom up -0.2.
O=C(c1ccco1)N1CCN(c2nc(C(F)(F)F)nc3c2nnn3Cc2ccccc2)CC1 was read as GRK2 inh 3, ABCB1 block 15, DDE Tn6 FP inh -5, ABCG2 inh 64, Tn7 DDE FP 2, Insulin prom up inconclusive, ABCB1 confirm 23, ABCG2 single pt 27, IgMXP3 fluor 73* and CCRF autofluor 37*.
CCOCCCNc1nc2c(C)cccn2c(=O)c1/C=C1\SC(=S)N(CC(C)C)C1=O was read as GRK2 inh 0, ABCB1 block 48*, DDE Tn6 FP inh 0, ABCG2 inh 141*, Tn7 DDE FP -3, ABCB1 confirm 7, ABCG2 single pt 40, IgMXP3 fluor 44* and CCRF autofluor 211*.
Screening CCN(CC)c1ccc(C=Nn2c(C)nnc2C)cc1 returned DDE Tn6 FP inh 3 and Tn7 DDE FP -4.
Screening CCCCc1cccc2[nH]cc(C)c12 returned DDE Tn6 FP inh -7 and Tn7 DDE FP 0.
Screening COc1ccc(CN2CCn3nc(C(=O)NC(C)C)cc3C2=O)cc1 returned GRK2 inh 0, ABCB1 block 41*, DDE Tn6 FP inh 5, ABCG2 inh 0, Tn7 DDE FP -3, Insulin prom up -0.42, ABCB1 confirm -2, ABCG2 single pt 4, IgMXP3 fluor 3.4 and CCRF autofluor 0.71.
Screening CN1CCN(CC(=O)Nc2ccccc2C(F)(F)F)CC1 returned GRK2 inh 4, DDE Tn6 FP inh -11 and Tn7 DDE FP -10.
Screening CCOC(=O)c1c(-c2ccccc2)csc1NC(=O)/C(C#N)=C/c1ccc(O)c(OC)c1 returned GRK2 inh 0, ABCB1 block 66*, DDE Tn6 FP inh 5, ABCG2 inh 123*, Tn7 DDE FP 4, Insulin prom up 1.3, ABCB1 confirm -30, ABCG2 single pt -39, IgMXP3 fluor 284* and CCRF autofluor 264*.
O=S(=O)(c1ccc(Br)cc1)N1CCN(c2cc(-c3ccccc3)nc3ncnn23)CC1 was read as GRK2 inh 0, ABCB1 block 60*, ABCG2 inh 52, Insulin prom up -6.6, ABCB1 confirm 37, ABCG2 single pt 23, IgMXP3 fluor 3.5 and CCRF autofluor 7.2.
`O=C(Nc1ccc(Nc2ccccc2)cc1)c1ccc(Cl)cc1` gave GRK2 inh 3, DDE Tn6 FP inh -6 and Tn7 DDE FP 7.
